# In the library only some 4.9% were active in any assay of this set; here they are far more common.
# STAT1 activator: STAT1 signaling activation; NIH 3T3 STAT1-luciferase reporter, IFN-gamma, luminescence; 100% = IFN-gamma alone, no compound; activation (% of control), % at 5.5 µM; hit rate 2.6% among 200,000;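 active = activation above the screen-wide mean activation plus 3 SD, cut at about 130% in these data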;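 note: raw ratio to IFN-gamma control signal so 100% means no change and 0% no light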
# STAT1 inh: inhibitors of IFN-gamma induced STAT1 signaling. hit rate 0.35% among 200,000. AID 920. inhibition, % at 5.5 µM. NIH 3T3 STAT1-luciferase reporter, luminescence;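 active = inhibition above a set limit, the mean inhibition across all tested compounds plus 3 SD, cut at about 34% in these data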;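 note: 0% = IFN-gamma with DMSO and 100% = IFN-gamma with 300 µM nifuroxazide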
# NF-kB neuron act: NF-kB expression increase, human neuronal cells; fold change at 12.5 µM; NF-kB reporter expression; hits give high values; hit rate 1.6% among 190,000; AID 1239; in the data active = fold change above about 3.3
# APP 5'UTR act: activates APP 5'UTR luciferase reporter | SH-SY5Y APP 5'UTR luciferase reporter, luminescence; zero percent = DMSO vehicle wells | activation, % at 2 µM | hit rate 1% among 190,000 | AID 1276;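 active = activation above a set limit, based on mean plus 3 SD of controls, cut at about 140% in these data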
# STAT3 activator: STAT3 signaling activation. U3A cells, IL-6 STAT3-luciferase reporter, luminescence; 100% = signal with IL-6 EC80 alone. activation (% of control), % at 5.6 µM. hit rate 0.91% among 190,000;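 active = activation above the screen-wide mean of compound activation plus 3 SD, cut at about 130% in these data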;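 note: 0% = background luminescence of wells with medium and substrate only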
#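 Test system: human U3A cells carrying STAT3-luciferase construct; control set: IL-6-only wells as 100% reference; timing: compound pre-incubation 1 h before IL-6, then 6 h stimulation at 37 °C; also added: IL-6 stimulus at 33 ng/mL final; evaluation: % activation versus median of IL-6-stimulated wells; detection: reporter luminescence signal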
# STAT3 blocker: reduces IL-6 driven STAT3 reporter signal; AID 862; hit rate 0.89% among 190,000; inhibition, % at 5.5 µM; U3A cells, IL-6 STAT3-luciferase reporter, luminescence; host cell line lacks STAT1;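 active = inhibition above the mean inhibition across all screened compounds plus 3 SD, cut at about 44% in these data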;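 note: 0% = DMSO only wells and 100% = 100 µM nifuroxazide control wells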
# * = called active by the depositor; . = no result shown.
SMILES,STAT1 activator,STAT1 inh,NF-kB neuron act,APP 5'UTR act,STAT3 activator,STAT3 blocker
COc1ccc(C(=O)c2ccc(N(C)C)cc2)c(OC)c1,115.1,-16.7,0.9,-78.1,97.2,7.9
Cc1ccccc1-c1nc2sc3c(c2c(=O)o1)CCC3,104.4,-5.2,4.04*,14.3,96.7,5.3
CCOC(=O)c1c(C)[nH]c2cc(Br)c(O)cc12,103.0,-4.4,3.38*,-43.6,98.9,7.6
CC(C)c1cccc(C(C)C)c1NC(=O)COC(=O)[C@H](C)NC(N)=O,102.3,-2.6,1.13,-3.7,98.8,3.5
COc1cccc(/C=N/NC(=O)C(=O)Nc2ccccc2OC(F)(F)C(F)F)c1O,111.2,-12.6,1.21,-33.0,101.8,-3.3
CCCc1cc(C(=O)NNC(=S)Nc2cccc(C)c2)cs1,141.9*,-46.5,2.06,109.7,108.4,-6.4
CCOC(=O)c1sc(-c2ccccc2)cc1NC(=O)Nc1ccccc1,99.3,0.8,0.84,3.1,90.9,13.1
CCOC(=O)c1sc(-c2ccc(Br)cc2)cc1N,137.3*,-41.9,2.5,77.0,101.7,0.7
c1ccc(Cc2nnc(-c3ccccc3)o2)cc1,130.2*,-33.0,1.97,50.4,112.2,-11.2
CC1CCC/C(=C(\C#N)c2nc(-c3cc4ccccc4oc3=O)cs2)C1 (stereo not drawn),122.4,-24.7,0.8,148.2*,110.7,-13.0
O=C(NC1=NCCS1)Nc1ccccc1,134.6*,-37.3,2.45,53.2,93.1,12.0
Cc1ccc(-c2nnc(N)o2)cc1,104.6,-5.5,1.15,11.3,96.5,5.4
O=C(c1ccc(Cn2c(=S)[nH]c3cc4c(cc3c2=O)OCO4)cc1)N1CCN(c2ncccn2)CC1,75.6,24.9,0.81,-12.4,82.8,22.4
O=S(=O)(NCc1cn2ccsc2n1)c1ccc(Oc2ccccc2)cc1,79.0,23.0,0.77,9.2,51.7,61.8*
O=C(Nc1ccc(SC(F)F)cc1)C1=COCCO1,132.7*,-35.5,5.18*,201.0*,87.0,18.4
CC(CCc1ccccc1)NCC(O)COc1ccccc1 (stereo not drawn),101.8,-2.6,0.66,30.8,96.0,7.3
CCOC(=O)N1CCC(NC(=O)c2cc(C(=O)NCC(OC)OC)ccc2CO)CC1,97.5,2.7,1.02,.,98.1,9.0
O=c1oc(-c2ccccc2)nc2sc3c(c12)CCCC3,136.2*,-39.5,6.14*,47.9,110.0,-11.7
Cc1occc1C(=O)NC1CCCCCC1,112.4,-13.5,1.21,10.2,116.0,-16.7
C/C(=N/NC(=O)c1ccoc1C)C12CC3CC(CC(C3)C1)C2,121.8,-23.9,1.97,158.3*,113.0,-9.0
Cc1ccc2oc(-c3ccco3)nc2c1,138.1*,-42.1,1.32,53.9,90.0,12.5
CN1C(=O)/C(=C/C=C2\SCCN2C)N(C)C1=S,132.1*,-33.5,5.26*,74.8,104.8,-5.3
O=[N+]([O-])c1ccc(OCc2cnc(Cl)s2)c([N+](=O)[O-])c1,95.6,2.7,1.73,10.6,96.0,10.8
COC(=O)c1sccc1OCc1cccc(OC)c1,102.5,-3.0,1.39,13.1,90.5,15.3
O=C(N/N=C1/CC2C=CCC12)c1ccco1 (stereo not drawn),133.6*,-38.3,1.7,44.2,108.1,-6.7
SMILES,STAT1 activator,STAT1 inh,NF-kB neuron act,APP 5'UTR act,STAT3 activator,STAT3 blocker
CC(=O)Nc1cccc(-c2nc3ccc(NC(C)=O)cc3s2)c1,140.2*,-42.0,1.8,71.0,91.5,12.1
COc1ccc(S(=O)(=O)N2CCCC(C(=O)NCCC(C)C)C2)cc1 (stereo not drawn),99.9,0.2,0.95,-6.8,96.0,4.7
CC(=O)Nc1ccc(S(=O)(=O)N2CCN(CC3CC4C=CC3C4)CC2)cc1 (stereo not drawn),90.1,11.2,1.13,-3.3,91.0,11.6
CCN(CC)S(=O)(=O)c1cc(C(=O)Nc2cccnc2)ccc1Cl,104.8,-5.3,0.85,-13.4,102.5,3.1
Fc1ccc(N/N=C/c2ccncc2)c(F)c1,129.1*,-32.3,1.73,25.3,91.5,12.5
COc1ccc(C(=O)Nc2cccc(C)c2)cc1S(=O)(=O)N1CCOCC1,91.7,8.9,0.73,9.2,94.9,7.5
COc1ccccc1NC(=O)c1csc2c1CCC(C)C2 (stereo not drawn),99.6,-1.2,1.47,-3.1,86.7,17.9
CC(C)CNC(=O)COC(=O)CNC(=O)c1cc(Cl)cc([N+](=O)[O-])c1,105.0,-5.5,1.06,5.7,91.9,12.7
CC1=C(C(=O)OCC(Br)(Br)Br)C(c2ccc(Br)cc2)NC(=O)N1CCCC(=O)O (stereo not drawn),104.7,-5.2,1.08,12.6,99.7,-2.5
Cc1ccc(-c2nnc(Sc3nc4ccccc4o3)c3ccccc23)cc1,99.0,1.2,4.86*,37.6,100.6,6.4
COC(=O)c1cccc(NC(=O)c2cccc(OC)c2)c1,131.3*,-33.9,1.66,82.7,107.9,-6.8
CCCN(CCC)C1=N/C(=C\c2ccco2)C(=O)N1c1ccccc1,89.3,11.7,1.29,-14.5,113.1,-8.9
CC(=O)NC(CSC(CC(=O)c1ccco1)c1ccc(C)cc1)C(=O)O (stereo not drawn),114.9,-17.6,1.24,44.6,91.0,17.0
O=C1N=C2N(CCN3CCCCC3)c3ccccc3N2/C1=C\c1ccc([N+](=O)[O-])o1,102.5,-2.1,1.02,-96.1,99.6,2.7
O=C(Cc1ccccc1[N+](=O)[O-])NCc1ccc(Cl)cc1Cl,131.2*,-34.3,4.44*,97.9,104.6,-10.2
COc1cc(/C=C/C(=O)NC(C)CCc2ccccc2)cc(OC)c1OC (stereo not drawn),98.7,1.5,0.95,2.7,91.2,17.7
Cc1ccc(COn2c(-c3ccc(Cl)cc3)nc3ccc([N+](=O)[O-])cc32)cc1,135.0*,-38.3,5.32*,.,103.5,2.0
CC(=O)c1sc(NC(=O)c2ccc(C(C)(C)C)cc2)nc1C,129.5*,-34.0,2.8,73.2,80.4,28.8
CCOc1ccccc1CN1CCN(Cc2csc(C(C)=O)c2)CC1CCO (stereo not drawn),95.5,3.2,0.91,-2.1,100.9,4.1
Cc1ccc(O)c(-c2cc(-c3cccc(F)c3)n[nH]2)c1,93.2,-5.5,5.04*,43.3,132.3,-37.2
Clc1ccc(-c2nnc(Sc3nc4ccccc4o3)c3ccccc23)cc1,103.3,-3.7,4.18*,10.7,97.3,9.9
CCCCC(CC)C(=O)Nc1ncc([N+](=O)[O-])s1 (stereo not drawn),86.7,13.2,0.61,-4.0,89.7,13.9
O=C(CCc1ccccc1)Nc1ccc(F)cc1F,108.9,-9.7,1.8,-47.4,97.8,4.2
COc1ccc(-c2nsc(SCC(=O)NCC3CCCO3)n2)cc1 (stereo not drawn),109.0,-9.7,1.41,19.8,97.3,7.8
CCC(C)(C)C1CCC(=NNC(=O)c2ccoc2C)CC1 (stereo not drawn),126.4,-28.7,1.72,144.3*,111.3,-9.7

# Compound activity (PubChem BioAssay)
